Test results taken from publication PMC3086613 (Theranostics, 2011).

Assays:
[1] = test system: PC-3 cells; experiment: Cell uptake of 18F-labeled BBN peptides; type: cell-based, human; details: for PC-3 cell uptake peak value (percent added radioactivity): 37 °C, 15 min, n = 3, mean ± SD; for Cell uptake at 37 °C versus 4 °C: PC-3 cells
Outline: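 PC-3 cells (F-12K, 10% FBS, 37 °C, 5% CO2) were seeded at 1 × 10^5 per well overnight, washed three times with PBS, and given ~0.5 μCi/well radiotracer in triplicate at 37 °C. At 15, 30, 60 and 120 min, cells were rinsed with PBS and lysed with 0.1 M NaOH. Lysate activity was gamma-counted and expressed as percent added radioactivity.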

[2] = test system: PC-3 cells; experiment: Cell washout; type: cell-based, human; details: 37 °C, serum-free medium devoid of radioactivity
Outline: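 PC-3 cells were seeded at 1 × 10^5 per well overnight, PBS-rinsed, then loaded with ~0.5 μCi/well radiotracer in triplicate for 2 h at 37 °C. After a PBS wash they were re-incubated in serum-free medium. At 0, 15, 30, 60 and 120 min, cells were PBS-washed and lysed in 0.1 M NaOH. Retained activity was gamma-counted as percent added radioactivity.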

[3] = test system: PC-3 tumor-bearing nude mice; experiment: Small animal microPET imaging, ROI-derived radioactivity accumulation; type: in vivo; details: 3.7 MBq i.v.; PC-3 tumor-bearing mice; n = 3/group
Outline: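 Male athymic nude mice carried PC-3 xenografts (5 × 10^6 cells s.c., front flank; 100–300 mm3 after 3–4 weeks). Under isoflurane, ~3.7 MBq (100 μCi) radiotracer was given via tail vein. Five-minute static scans were taken at 30 min, 1 h and 2 h (2D OSEM, no attenuation or scatter correction). ROIs on decay-corrected coronal images gave %ID/g, assuming 1 g/mL; n = 3/group.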

Substance	PC-3 cell uptake peak value (percent added radioactivity) [1] [%]	Cell uptake at 37 °C versus 4 °C [1]	Washout rate from PC-3 cells [2]	Activity accumulation in non-target organs on PET images (in words) [3]	Tumor uptake on PET images (in words) [3]
18F-FP- GGGRDN-FQWAVGHLM-NHEt [^18F-FP-MATBBN]	0.3 ± 0.07	no significant difference	Much faster washout rate	–	–
18F-FP- GGGRDN-QWAVGHLM-NH2 [^18F-FP-MAGBBN]	1.2 ± 0.07	2 fold	slower washout	–	–
18F-FP-Aca-QWAVGHLM-NH2 [^18F-FP-AGBBN]	–	–	–	very high liver, bile and intestinal uptake	some tumor accumulation
18F-FP-FQWAVGHL-NHEt [^18F-FP-ATBBN]	–	–	–	rapid and prominent activity accumulation in the liver and intestines	almost no tumor uptake
